# Activity calls are given as the source filed them. The calls are words filed in the database; no cut-off is given here.
# Key:
# Type in all cases: functional, organism-based
# Mus musculus [1] = test: Reduction of plasma TNF-alpha levels in ob/ob mouse at 3 mg/kg administered daily via oral gavage for 31 days by ELISA relative to vehicle-treated control
# Outline: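 Male ob/ob mice treated daily by gavage (soybean vehicle); plasma LPS and TNF-α quantified by ELISA kits. For antibiotic groups, ob/ob mice first received an oral antibiotic cocktail (ampicillin 1 g/L, vancomycin, neomycin, gentamycin, erythromycin) for three weeks, then 3.0 mg/kg/day; n = 8 per group.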
# Alistipes = test: Decrease in Alistipes levels in cecum of ob/ob mouse at 3 mg/kg administered daily via oral gavage for 31 days by 16S rRNA gene high-throughput sequencing method
# Outline: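 Male ob/ob mice dosed daily by gavage at 1.0 or 3.0 mg/kg, compared with vehicle group. DNA extracted from about 150 mg caecum contents. 16S rRNA V3–V4 region amplified and sequenced on Illumina HiSeq PE250. Community compared by NMDS/MRPP; discriminant taxa identified by LEfSe.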
# Mus musculus [2] = test: Hypolipidemic activity in antibiotic-treated ob/ob mouse assessed as decrease in plasma LDL-C levels at 3 mg/kg administered daily via oral gavage for 3 weeks
# Outline: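 Male ob/ob mice pretreated three weeks with ampicillin (1 g/L), vancomycin, neomycin, gentamycin and erythromycin. Groups of n = 8 given 3.0 mg/kg/day orally in soybean vehicle versus vehicle. Plasma and hepatic lipids, fasting glucose, OGTT (glucose 2 g/kg after overnight fast) and HbA1c measured.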
# Mus musculus [3] = test: Hypolipidemic activity in ob/ob mouse assessed as decrease in macrosteatosis at 3 mg/kg administered daily via oral gavage for 31 days by hematoxylin-eosin staining-based microscopic method
# Outline: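 Male ob/ob mice dosed by gavage (soybean vehicle); liver and abdominal white adipose tissue fixed in 10% formaldehyde-PBS pH 7.4, paraffin-embedded, sectioned, stained with H&E, Oil Red O or sirius red, and examined by light microscopy.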
# Mus musculus [4] = test: Hypolipidemic activity in ob/ob mouse assessed as decrease in serum ALT levels at 0.3 to 3 mg/kg administered daily via oral gavage for 31 days
structure (smiles),measurement,setting,value
CC(C)=CCC/C(C)=C/CCC1=C[C@H](c2ccc(C(C)(C)C)cc2)OC1=O,Activity,Mus musculus [1],Active
same,Activity,Alistipes,Active
same,Activity,Mus musculus [2],inactive
same,Activity,Mus musculus [3],Active
same,Activity,Mus musculus [4],Active

# From ChEMBL document CHEMBL4177753, “Structural Modification of Natural Product Ganomycin I Leading to Discovery of a α-Glucosidase and HMG-CoA Reductase Dual Inhibitor Improving Obesity and Metabolic Dysfunction in Vivo” (J Med Chem, 2018)
